From ChEMBL document CHEMBL4043303, “Development of Novel Melanocortin Receptor Agonists Based on the Cyclic Peptide Framework of Sunflower Trypsin Inhibitor-1” (J Med Chem, 2018)

Key:
[1] = molecular target: T1, Melanocortin receptor 3 (Homo sapiens, UniProt P41968); assay: Displacement of [125I]-NDP-alpha-MSH from human MC3R LBD expressed in HEK293 cell membranes incubated for 16 to 23 hrs in dark by scintillation proximity assay; parameters: concentration or dose not given beside the values; details: concentration not given here
T1 sequence (P41968 whole entry, the tested form may be a part): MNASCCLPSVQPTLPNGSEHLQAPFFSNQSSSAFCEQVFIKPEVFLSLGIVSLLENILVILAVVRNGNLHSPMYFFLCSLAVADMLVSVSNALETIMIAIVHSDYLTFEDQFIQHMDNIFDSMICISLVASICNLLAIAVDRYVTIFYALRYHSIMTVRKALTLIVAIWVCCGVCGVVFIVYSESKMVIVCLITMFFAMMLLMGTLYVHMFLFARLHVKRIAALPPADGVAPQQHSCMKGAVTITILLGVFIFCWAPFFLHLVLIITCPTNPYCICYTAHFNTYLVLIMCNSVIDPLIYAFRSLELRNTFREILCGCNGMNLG

[2] = molecular target: T2, Melanocortin receptor 4 (Homo sapiens, UniProt P32245); assay: Agonist activity at human MC4R expressed in low doxycyclin-treated HEK293 cell membranes assessed as increase in cAMP production after 45 mins by HTRF method; type: functional, cell-based
T2 sequence (P32245 whole entry): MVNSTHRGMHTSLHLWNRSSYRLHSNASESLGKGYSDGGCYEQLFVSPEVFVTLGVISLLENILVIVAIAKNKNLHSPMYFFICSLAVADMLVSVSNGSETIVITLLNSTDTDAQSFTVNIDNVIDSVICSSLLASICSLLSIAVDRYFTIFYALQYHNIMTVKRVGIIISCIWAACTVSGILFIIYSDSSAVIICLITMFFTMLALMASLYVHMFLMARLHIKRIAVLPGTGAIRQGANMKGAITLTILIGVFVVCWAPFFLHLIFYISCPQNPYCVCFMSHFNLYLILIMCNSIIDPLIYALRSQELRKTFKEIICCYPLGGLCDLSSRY
Method in brief: (§1)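 T-REx-293 cells stably expressing doxycycline-inducible human MC1R, MC3R or MC4R; expression induced 24 h with 0.1 ng/mL (low) or 10 ng/mL (high, MC4R only) doxycycline. 1000 cells/well in HBSS, 20 mM HEPES pH 7.4, 0.1% BSA, 1 mM IBMX; stimulated at 37 °C. Time-resolved FRET cAMP read-out normalized to NDP-α-MSH maximum.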

[3] = molecular target: T1, Melanocortin receptor 3; assay: Agonist activity at human MC3R expressed in low doxycyclin-treated HEK293 cell membranes assessed as increase in cAMP production after 45 mins by HTRF method; type: functional, cell-based; parameters: concentration or dose not given beside the values; method in brief: as §1
[4] = molecular target: T3, Melanocyte-stimulating hormone receptor (Homo sapiens, UniProt Q01726); assay: Agonist activity at human MC1R expressed in low doxycyclin-treated HEK293 cell membranes assessed as increase in cAMP production after 45 mins by HTRF method; type: functional, cell-based
T3 sequence (Q01726 whole entry, looked up, the tested form may be a part): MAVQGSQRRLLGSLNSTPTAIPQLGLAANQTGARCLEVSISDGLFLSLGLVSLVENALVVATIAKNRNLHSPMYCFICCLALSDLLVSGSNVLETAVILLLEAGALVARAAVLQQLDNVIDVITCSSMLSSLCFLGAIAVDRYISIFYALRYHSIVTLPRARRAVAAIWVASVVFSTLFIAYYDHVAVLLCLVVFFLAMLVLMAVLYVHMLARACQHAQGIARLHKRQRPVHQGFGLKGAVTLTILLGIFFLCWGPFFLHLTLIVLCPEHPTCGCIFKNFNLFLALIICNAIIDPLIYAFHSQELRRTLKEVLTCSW

[5] = molecular target: Melanocortin receptor 5 (Homo sapiens, UniProt P33032); assay: Displacement of [125I]-NDP-alpha-MSH from human MC5R LBD expressed in HEK293 cell membranes incubated for 16 to 23 hrs in dark by scintillation proximity assay; parameters: concentration or dose not given beside the values; details: concentration not given here
Sequence of Melanocortin receptor 5 (P33032 whole entry, the tested form may be a part): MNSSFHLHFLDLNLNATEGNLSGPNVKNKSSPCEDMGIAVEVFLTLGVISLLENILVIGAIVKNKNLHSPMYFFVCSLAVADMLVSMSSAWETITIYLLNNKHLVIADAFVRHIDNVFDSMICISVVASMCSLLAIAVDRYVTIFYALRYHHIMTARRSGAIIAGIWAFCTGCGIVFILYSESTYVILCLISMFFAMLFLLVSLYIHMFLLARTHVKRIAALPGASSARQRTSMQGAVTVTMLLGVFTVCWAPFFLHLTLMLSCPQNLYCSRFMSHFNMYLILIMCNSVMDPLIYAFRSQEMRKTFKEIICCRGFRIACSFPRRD

[6] = molecular target: T2, Melanocortin receptor 4; assay: Agonist activity at human MC4R expressed in high doxycyclin-treated HEK293 cell membranes assessed as increase in cAMP production after 15 mins by HTRF method; type: functional, cell-based; method in brief: as §1
[7] = Solubility of the compound in water at 1 mM; type: physicochemical; details: buffer, 1000 µM
[8] = molecular target: T2, Melanocortin receptor 4; assay: Displacement of [125I]-NDP-alpha-MSH from human MC4R LBD expressed in HEK293 cell membranes incubated for 16 to 23 hrs in dark by scintillation proximity assay; parameters: concentration or dose not given beside the values; details: concentration not given here
[9] = molecular target: T3, Melanocyte-stimulating hormone receptor; assay: Displacement of [125I]-NDP-alpha-MSH from human MC1R LBD expressed in HEK293 cell membranes incubated for 16 to 23 hrs in dark by scintillation proximity assay; parameters: concentration or dose not given beside the values; details: concentration not given here

| SMILES | inhibition [1] | Activity [2] | Activity [3] | Activity [4] | inhibition [5] | Activity [6] | solubility [7] | inhibition [8] | inhibition [9] |
| --- | --- | --- | --- | --- | --- | --- | --- | --- | --- |
| CC[C@H](C)[C@@H]1NC(=O)[C@@H]2CCCN2C(=O)[C@H](Cc2c[nH]c3ccccc23)N(C)C(=O)[C@H](CCCNC(=N)N)N(C)C(=O)[C@@H](Cc2ccccc2)NC(=O)[C@H](Cc2cnc[nH]2)NC(=O)[C@H]([C@@H](C)O)NC(=O)[C@@H]2CSSC[C@H](NC1=O)C(=O)N[C@@H](Cc1ccccc1)C(=O)N1CCC[C@H]1C(=O)N[C@@H](CC(=O)O)C(=O)NCC(=O)N[C@@H](CCCNC(=N)N)C(=O)N2 | 100% | 100% | 100% | 100% | 100% | 100% | Soluble | 100% | 100% |
| CC[C@H](C)[C@@H]1NC(=O)[C@@H]2CCCN2C(=O)[C@@H]2CCCN2C(=O)[C@H]([C@@H](C)CC)NC(=O)[C@H](CO)NC(=O)[C@H](C)NC(=O)[C@H]([C@@H](C)O)NC(=O)[C@@H]2CSSC[C@H](NC1=O)C(=O)N[C@@H](Cc1cnc[nH]1)C(=O)N[C@H](Cc1ccccc1)C(=O)N[C@@H](CCCNC(=N)N)C(=O)N[C@@H](Cc1c[nH]c3ccccc13)C(=O)N[C@@H](CCCNC(=N)N)C(=O)N2 |  |  |  |  |  |  | Soluble |  |  |
| CC[C@H](C)[C@@H]1NC(=O)[C@@H]2CCCN2C(=O)[C@@H]2CCCN2C(=O)[C@H]([C@@H](C)CC)NC(=O)[C@H](CO)NC(=O)[C@H](C)NC(=O)[C@H]([C@H](C)O)NC(=O)[C@@H]2CSSC[C@H](NC1=O)C(=O)N(C)[C@@H](Cc1cnc[nH]1)C(=O)N[C@H](Cc1ccccc1)C(=O)N(C)[C@@H](CCCNC(=N)N)C(=O)N(C)[C@@H](Cc1c[nH]c3ccccc13)C(=O)N[C@@H](CCCNC(=N)N)C(=O)N2 | 100% | 100% | 100% | 100% | 100% | 100% |  | 100% | 100% |
| CC[C@H](C)[C@@H]1NC(=O)[C@@H]2CCCN2C(=O)[C@@H]2CCCN2C(=O)[C@H]([C@@H](C)CC)NC(=O)[C@H](CO)NC(=O)[C@H](C)NC(=O)[C@H]([C@@H](C)O)NC(=O)[C@@H]2CSSC[C@H](NC1=O)C(=O)N(C)[C@@H](Cc1cnc[nH]1)C(=O)N[C@H](Cc1ccccc1)C(=O)N[C@@H](CCCNC(=N)N)C(=O)N(C)[C@@H](Cc1c[nH]c3ccccc13)C(=O)N[C@@H](CCCNC(=N)N)C(=O)N2 |  |  |  |  |  |  | Soluble |  |  |
| CC[C@H](C)[C@@H]1NC(=O)[C@@H]2CCCN2C(=O)[C@H](Cc2c[nH]c3ccccc23)NC(=O)[C@H](CCCNC(=N)N)N(C)C(=O)[C@@H](Cc2ccccc2)NC(=O)[C@H](Cc2cnc[nH]2)NC(=O)[C@H]([C@@H](C)O)NC(=O)[C@@H]2CSSC[C@H](NC1=O)C(=O)N[C@@H](Cc1ccccc1)C(=O)N1CCC[C@H]1C(=O)N[C@@H](CC(=O)O)C(=O)NCC(=O)N[C@@H](CCCNC(=N)N)C(=O)N2 | 100% | 100% | 100% | 100% | 100% | 100% | Soluble | 100% | 100% |
| CC[C@H](C)[C@@H]1NC(=O)[C@@H]2CCCN2C(=O)[C@@H]2CCCN2C(=O)[C@H]([C@@H](C)CC)NC(=O)[C@H](CO)NC(=O)[C@H](C)NC(=O)[C@H]([C@@H](C)O)NC(=O)[C@@H]2CSSC[C@H](NC1=O)C(=O)N(C)[C@@H](Cc1cnc[nH]1)C(=O)N[C@H](Cc1ccccc1)C(=O)N(C)[C@@H](CCCNC(=N)N)C(=O)N[C@@H](Cc1c[nH]c3ccccc13)C(=O)N[C@@H](CCCNC(=N)N)C(=O)N2 |  |  |  |  |  |  | Soluble |  |  |
| CC[C@H](C)[C@@H]1NC(=O)[C@@H]2CCCN2C(=O)[C@@H]2CCCN2C(=O)[C@H]([C@@H](C)CC)NC(=O)[C@H](CO)NC(=O)[C@H](C)NC(=O)[C@H]([C@H](C)O)NC(=O)[C@@H]2CSSC[C@H](NC1=O)C(=O)N(C)[C@@H](Cc1cnc[nH]1)C(=O)N[C@H](Cc1ccccc1)C(=O)N[C@@H](CCCNC(=N)N)C(=O)N(C)[C@@H](Cc1c[nH]c3ccccc13)C(=O)N[C@@H](CCCNC(=N)N)C(=O)N2 | 100% | 100% | 100% | 100% | 100% | 100% |  | 100% | 100% |
| CC[C@H](C)[C@@H]1NC(=O)[C@@H]2CCCN2C(=O)[C@@H]2CCCN2C(=O)[C@H]([C@@H](C)CC)NC(=O)[C@H](CO)NC(=O)[C@H](C)NC(=O)[C@H]([C@H](C)O)NC(=O)[C@@H]2CSSC[C@H](NC1=O)C(=O)N(C)[C@@H](Cc1cnc[nH]1)C(=O)N[C@H](Cc1ccccc1)C(=O)N(C)[C@@H](CCCNC(=N)N)C(=O)N[C@@H](Cc1c[nH]c3ccccc13)C(=O)N[C@@H](CCCNC(=N)N)C(=O)N2 | 100% | 100% | 100% | 100% | 100% | 100% |  | 100% | 100% |
| CC[C@H](C)[C@@H]1NC(=O)[C@@H]2CCCN2C(=O)[C@@H]2CCCN2C(=O)[C@H]([C@@H](C)CC)NC(=O)[C@H](CO)NC(=O)[C@H](C)NC(=O)[C@H]([C@@H](C)O)NC(=O)[C@@H]2CSSC[C@H](NC1=O)C(=O)N[C@@H](Cc1cnc[nH]1)C(=O)N[C@H](Cc1ccccc1)C(=O)N[C@@H](CCCNC(=N)N)C(=O)N(C)[C@@H](Cc1c[nH]c3ccccc13)C(=O)N[C@@H](CCCNC(=N)N)C(=O)N2 |  |  |  |  |  |  | Soluble |  |  |
| CC[C@H](C)[C@@H]1NC(=O)[C@@H]2CCCN2C(=O)[C@@H]2CCCN2C(=O)[C@H]([C@@H](C)CC)NC(=O)[C@H](CO)NC(=O)[C@H](C)NC(=O)[C@H]([C@H](C)O)NC(=O)[C@@H]2CSSC[C@H](NC1=O)C(=O)N(C)[C@@H](Cc1cnc[nH]1)C(=O)N[C@H](Cc1ccccc1)C(=O)N[C@@H](CCCNC(=N)N)C(=O)N[C@@H](Cc1c[nH]c3ccccc13)C(=O)N[C@@H](CCCNC(=N)N)C(=O)N2 | 100% | 100% | 100% | 100% | 100% | 100% |  | 100% | 100% |
| CC[C@H](C)[C@@H]1NC(=O)[C@@H]2CCCN2C(=O)[C@@H]2CCCN2C(=O)[C@H]([C@@H](C)CC)NC(=O)[C@H](CO)NC(=O)[C@H](C)NC(=O)[C@H]([C@@H](C)O)NC(=O)[C@@H]2CSSC[C@H](NC1=O)C(=O)N(C)[C@@H](Cc1cnc[nH]1)C(=O)N[C@H](Cc1ccccc1)C(=O)N[C@@H](CCCNC(=N)N)C(=O)N[C@@H](Cc1c[nH]c3ccccc13)C(=O)N[C@@H](CCCNC(=N)N)C(=O)N2 |  |  |  |  |  |  | Soluble |  |  |
| CC[C@H](C)[C@@H]1NC(=O)[C@@H]2CCCN2C(=O)[C@@H]2CCCN2C(=O)[C@H]([C@@H](C)CC)NC(=O)[C@H](CO)NC(=O)[C@H](C)NC(=O)[C@H]([C@@H](C)O)NC(=O)[C@@H]2CSSC[C@H](NC1=O)C(=O)N[C@@H](Cc1c[nH]cn1)C(=O)N[C@H](Cc1ccccc1)C(=O)N(C)[C@@H](CCCNC(=N)N)C(=O)N(C)[C@@H](Cc1c[nH]c3ccccc13)C(=O)N[C@@H](CCCNC(=N)N)C(=O)N2 |  |  |  |  |  |  | Soluble |  |  |
| CC[C@H](C)[C@@H]1NC(=O)[C@@H]2CCCN2C(=O)[C@@H]2CCCN2C(=O)[C@H]([C@@H](C)CC)NC(=O)[C@H](CO)NC(=O)[C@H](C)NC(=O)[C@H]([C@@H](C)O)NC(=O)[C@@H]2CSSC[C@H](NC1=O)C(=O)N(C)[C@@H](Cc1cnc[nH]1)C(=O)N[C@H](Cc1ccccc1)C(=O)N(C)[C@@H](CCCNC(=N)N)C(=O)N(C)[C@@H](Cc1c[nH]c3ccccc13)C(=O)N[C@@H](CCCNC(=N)N)C(=O)N2 |  |  |  |  |  |  | Soluble |  |  |
| CC[C@H](C)[C@@H]1NC(=O)[C@@H]2CCCN2C(=O)[C@@H]2CCCN2C(=O)[C@H]([C@@H](C)CC)NC(=O)[C@H](CO)NC(=O)[C@H](C)NC(=O)[C@H]([C@H](C)O)NC(=O)[C@@H]2CSSC[C@H](NC1=O)C(=O)N[C@@H](Cc1cnc[nH]1)C(=O)N[C@H](Cc1ccccc1)C(=O)N[C@@H](CCCNC(=N)N)C(=O)N(C)[C@@H](Cc1c[nH]c3ccccc13)C(=O)N[C@@H](CCCNC(=N)N)C(=O)N2 | 100% | 100% | 100% | 100% | 100% | 100% |  | 100% | 100% |
| CC[C@H](C)[C@@H]1NC(=O)[C@@H]2CCCN2C(=O)[C@@H]2CCCN2C(=O)[C@H]([C@@H](C)CC)NC(=O)[C@H](CO)NC(=O)[C@H](C)NC(=O)[C@H]([C@@H](C)O)NC(=O)[C@@H]2CSSC[C@H](NC1=O)C(=O)N[C@@H](Cc1cnc[nH]1)C(=O)N[C@H](Cc1ccccc1)C(=O)N(C)[C@@H](CCCNC(=N)N)C(=O)N[C@@H](Cc1c[nH]c3ccccc13)C(=O)N[C@@H](CCCNC(=N)N)C(=O)N2 |  |  |  |  |  |  | Soluble |  |  |
